Consider 55 sequences from the array DNA melting data of Ke et al. (doi:10.1101/2024.01.08.574731).

Series [1] is described as follows: folding enthalpy; higher = less favourable; fluorescence melt of hairpins on a sequencing array, two-state fit. The settings on record: sodium 0.088 M. In a few lines: (§1)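 Two-state fits, bootstrapped, provided melting temperature and folding enthalpy from Cy3 fluorescence normalised to pre-quench Cy3 and to control constructs. Library hairpins with annealed Cy3 and quencher oligos were imaged on a sequenced MiSeq flow cell in 50 mM Na-HEPES pH 8.0, 25 mM NaCl, at 2.5 °C intervals up to 60 °C. Four replicates were combined with inverse-variance weighting. A 9.35 °C upward shift was applied to fitted temperatures to match UV melts.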

A short description of series [2]: melting temperature; fluorescence melt of hairpins on a sequencing array, two-state fit, raised by 9.35 °C to match UV melts. To be noted: sodium 0.088 M. The method, boiled down: as §1

As to GAAGTGGGAAACCATTTC (((.(((....))).))), the folding enthalpy in series [1] is -30.7 kcal/mol. The Tm in series [2] is 36.6 °C.
Take GAAGTGGGAAACCGCTTC ((((.((....)).)))): in series [1], the folding enthalpy is -31.4 kcal/mol. Further, the Tm in series [2] came out at 51.6 °C.
In the same order, the values of GAATACGAAAGTAGTTC ((((((....))).))) are -10.9 kcal/mol and 26.8 °C.
In the same order, the values of GAATACGAAAGTATATTC ((((((....)))..))) are -15.9 kcal/mol and 26.8 °C.
In the same order, the values of GAATACGAAAGTATCTTC ((((((....)))..))) are -28.1 kcal/mol and 46.2 °C.
Turning to GAATACGAAAGTATTTTC ((((((....)))..))), the folding enthalpy in series [1] was -19.9 kcal/mol. The Tm in series [2] amounted to 36.9 °C.
Take GAATACGGAAACGCATTC ((((.((....)).)))): in series [1], the folding enthalpy is -29.8 kcal/mol. Further, the Tm in series [2] turned out to be 36.8 °C.
Take GAATACGGAAACGTATCC (.(((((....))))).): the folding enthalpy in series [1] was -15.8 kcal/mol. Also, the Tm in series [2] amounted to 35.1 °C.
In the same order, the values of GAATAGGCGAAAGCCTTC (((..(((....)))))) are -8.6 kcal/mol and 29.1 °C.
For GAATAGGGAAACCTATTC (((((((....))))))), the folding enthalpy in series [1] is -42.1 kcal/mol. Moreover, in series [2], the Tm worked out at 50 °C.
Turning to GAATATGCGAAAGCATTC (((..(((....)))))), the folding enthalpy in series [1] was -9.12 kcal/mol. Moreover, in series [2], the Tm worked out at 25 °C.
In the same order, the values of GAATATGGAAACATATCC (.(((((....))))).) are -13.6 kcal/mol and 24.6 °C.
In the same order, the values of GAATCACGAAAGTGTTC (((.(((....)))))) are -15.5 kcal/mol and 39.3 °C.
In the same order, the values of GAATCAGGAAACCGATTC (((((.(....).))))) are -26.3 kcal/mol and 37.8 °C.
On to GAATCCCGAAAGGGGTTC (((.(((....))).))), for which the folding enthalpy in series [1] is -33.9 kcal/mol. Besides, the Tm in series [2] was determined as 58.1 °C.
Turning to GAATCCGAAAGGAAATTC ((((((....)))..))), in series [1], the folding enthalpy was -15.5 kcal/mol. Besides, the Tm in series [2] came out at 29.1 °C.
As to GAATCCGAAAGGAACTTC ((((((....)))..))), in series [1], the folding enthalpy was -13.1 kcal/mol. Besides, in series [2], the Tm is 33.1 °C.
With GAATCCGAAAGGAGCTTC ((((((....)))..))), in series [1], the folding enthalpy was -23.6 kcal/mol. Also, in series [2], the Tm is 41.6 °C.
In the same order, the values of GAATCCGGAAACGGATTC (((((((....))))))) are -45.2 kcal/mol and 63.6 °C.
For the sequence GAATCTGGAAACAGATCC (.(((((....))))).), the folding enthalpy in series [1] is -17.1 kcal/mol. Further, the Tm in series [2] turned out to be 33.1 °C.
In the same order, the values of GAATCTGGAAACAGGTTC (((.(((....))).))) are -31.5 kcal/mol and 44 °C.
Turning to GAATGAGGAAACTCATCC (.(((((....))))).), in series [1], the folding enthalpy was -17.4 kcal/mol. In addition, the Tm in series [2] is 29.9 °C.
GAATGCGAAAGCAATTTC ((((((....)))..))): the folding enthalpy in series [1] was -9.54 kcal/mol. Also, the Tm in series [2] is 30.6 °C.
For the sequence GAATGCGAAAGCAGCTTC ((((((....)))..))), the folding enthalpy in series [1] is -23 kcal/mol. Further, the Tm in series [2] was determined as 39.7 °C.
In the same order, the values of GAATGCGAAAGCATATTC ((((((....)))..))) are -11.6 kcal/mol and 33 °C.
In the same order, the values of GAATGCGAAAGCATGTTC ((((((....)))..))) are -11.2 kcal/mol and 42.6 °C.
In the same order, the values of GAATGCGAAAGCATTC ((((((....)))))) are -27.6 kcal/mol and 68.4 °C.
Turning to GAATGCGAAAGCATTTC ((((((....))).))), the folding enthalpy in series [1] was -12.5 kcal/mol. Also, the Tm in series [2] stood at 50.2 °C.
In the same order, the values of GAATGCGGAAACGTGTTC (((..((....))..))) are -31.8 kcal/mol and 40.3 °C.
In the same order, the values of GAATGGGCGAAAGCCTTC (((..(((....)))))) are -6.79 kcal/mol and 32 °C.
For GAATGGGGAAACCCATTC (((((((....))))))), the folding enthalpy in series [1] was -33.7 kcal/mol. Also, the Tm in series [2] stood at 57.6 °C.
As for GAATGGGGAAACCCGTTC (((.(((....))).))), the folding enthalpy in series [1] is -35.5 kcal/mol. Further, in series [2], the Tm is 48.2 °C.
In the same order, the values of GAATGTGAAAACATTC ((((((....)))))) are -35.2 kcal/mol and 51.3 °C.
In the same order, the values of GAATGTGGAAACACATCC (.(((((....))))).) are -14.1 kcal/mol and 36 °C.
On to GAATTACGAAAGTATTC (((.(((....)))))), for which the folding enthalpy in series [1] is -13.5 kcal/mol. Besides, the Tm in series [2] was 31.1 °C.
In the same order, the values of GAATTCCGAAAGGACTTC (((.(((....))).))) are -27.7 kcal/mol and 36.1 °C.
In the same order, the values of GAATTCGGAAACGAGTTC (((.(((....))).))) are -32.5 kcal/mol and 43.9 °C.
In the same order, the values of GAATTGACGAAAGTCTTC (((..(((....)))))) are -11.6 kcal/mol and 29.6 °C.
Turning to GAATTGGGAAACTAATTC (((((.(....).))))), the folding enthalpy in series [1] was -22.7 kcal/mol. The Tm in series [2] came to 35.5 °C.
In the same order, the values of GAATTTGAAAAAATTC ((((((....)))))) are -26.6 kcal/mol and 38.8 °C.
In the same order, the values of GACAAACGAAAGTTCGTC (((.(((....))).))) are -25.2 kcal/mol and 43.2 °C.
Turning to GACAACCGAAAGGTGGTC (((.(((....))).))), the folding enthalpy in series [1] was -35.3 kcal/mol. Also, the Tm in series [2] is 59.2 °C.
In the case of GACAACGAAAGTTCAGTC ((((((....)))..))), the folding enthalpy in series [1] is -14.7 kcal/mol. Also, the Tm in series [2] was 27.6 °C.
In the same order, the values of GACAACGAAAGTTCTGTC ((((((....)))..))) are -14.7 kcal/mol and 27 °C.
Consider GACAACGAAAGTTGGTC ((((((....))).))), for which the folding enthalpy in series [1] was -19.7 kcal/mol. For the same sequence, the Tm in series [2] is 53.1 °C.
Take GACAACGGAAACGTTATC ((.((((....)))).)): the folding enthalpy in series [1] was -21 kcal/mol. Further, the Tm in series [2] was determined as 31.5 °C.
For GACAAGAAATTGTC (((((....))))), the folding enthalpy in series [1] is -17.2 kcal/mol. In addition, the Tm in series [2] was found to be 37.2 °C.
In the same order, the values of GACAAGGGAAACCCTGTC ((((.((....)).)))) are -27.8 kcal/mol and 42.5 °C.
With GACAAGGGAAACCTCGTC (((.(((....))).))), the folding enthalpy in series [1] is -22.6 kcal/mol. The Tm in series [2] is 34.5 °C.
In the case of GACACACGAAAGTGCGTC (((.(((....))).))), the folding enthalpy in series [1] is -45.2 kcal/mol. Moreover, the Tm in series [2] stood at 54.5 °C.
In the same order, the values of GACACAGGAAACTACGTC (((..((....))..))) are -17 kcal/mol and 28.8 °C.
GACACAGGAAACTGTGCC (.(((((....))))).): the folding enthalpy in series [1] is -14.9 kcal/mol. In addition, in series [2], the Tm was found to be 45 °C.
As for GACACCGAAAGGTAGGTC ((((((....)))..))), the folding enthalpy in series [1] was -20.2 kcal/mol. Also, the Tm in series [2] amounted to 38.7 °C.
In the same order, the values of GACACCGAAAGGTCGGTC ((((((....)))..))) are -16.7 kcal/mol and 35 °C.
In the same order, the values of GACACCGAAAGGTCGTC ((((((....))).))) are -21.7 kcal/mol and 50.2 °C.
